Laboratory results from ChEMBL document CHEMBL1129082, “Approaches to short-acting neuromuscular blocking agents: nonsymmetrical bis-tetrahydroisoquinolinium mono- and diesters” (1996).

Key:
[1] = tested on: Felis catus; assay: Blockade duration is the time from injection to 95% control in anesthetized cats; Range is 8-9 min; format: functional
Method in brief: (§1)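 Cats kept under chloralose anesthesia, with supplemental iv doses as needed. Trachea cannulated and ventilated with room air at 20 mL/kg and 20 strokes/min. Arterial pressure taken from a right femoral artery cannula, and heart rate from the ECG. Core temperature held at 37-38 °C by radiant heat.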

[2] = tested on: Felis catus; assay: Vagal response in anesthetized cats; '++ ' means significant inhibition at ED95 or slightly higher doses; format: functional, organism-based
Method in brief: (§2)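 Chloralose-anesthetized, ventilated cats kept at 37-38 °C. Nerve stimulated for 10 s every 5 min at 20 Hz, 0.5 ms, supramaximal 10-15 V. Heart rate from the ECG and arterial pressure via a femoral cannula used as the vagal read-out.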

[3] = tested on: Felis catus; assay: Effective dose for anesthetized cats; Range is 0.5-0.7 mg/Kg; format: functional; method in brief: as §1
[4] = tested on: Felis catus; assay: Effective dose for anesthetized cats; Range is 0.3-0.4 mg/Kg; format: functional
[5] = tested on: Felis catus; assay: Blockade duration is the time from injection to 95% control in anesthetized cats; format: functional; method in brief: as §1
[6] = tested on: Felis catus; assay: Neuromuscular blocking property by neostigmine reversal in anesthetized cats at dose of 0.55 mg/Kg; Not recorded; format: functional, organism-based
[7] = tested on: Felis catus; assay: Vagal response in anesthetized cats; format: functional; method in brief: as §2
[8] = tested on: Felis catus; assay: Effective dose for anesthetized cats; format: functional; method in brief: as §1
[9] = tested on: Felis catus; assay: Vagal response in anesthetized cats; '++++ ' means significant inhibition in the absence of neuromuscular blockade; format: functional, organism-based; method in brief: as §2
[10] = tested on: Felis catus; assay: Blockade duration is the time from injection to 95% control in anesthetized cats; Range is 7-8 min; format: functional; method in brief: as §1
[11] = tested on: Felis catus; assay: Effective dose for anesthetized cats; Range is 0.7-0.8 mg/Kg; format: functional; method in brief: as §1
[12] = tested on: Felis catus; assay: Effective dose for anesthetized cats; Range is 0.3-0.5 mg/Kg; format: functional; method in brief: as §1
[13] = tested on: Felis catus; assay: Vagal response in anesthetized cats; '+++ ' means significant inhibition at doses that produce neuromuscular blockade; format: functional, organism-based
Method in brief: (§3)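 Anesthetized cats given supplemental iv α-chloralose as needed, tracheally cannulated and ventilated with room air (20 mL/kg, 20 strokes/min), core temperature held at 37–38 °C. Right vagus crushed distal to the nodose ganglia and stimulated for 10 s every 5 min (20 Hz, 0.5 ms, 10–15 V supramaximal). Femoral arterial pressure recorded; heart rate taken from the ECG.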

[14] = tested on: Felis catus; assay: Blockade duration is the time from injection to 95% control in anesthetized cats; Range is 12-13 min; format: functional
[15] = tested on: Felis catus; assay: Effective dose for anesthetized cats; Range is 0.12-0.20 mg/Kg; format: functional; method in brief: as §1
[16] = tested on: Felis catus; assay: Blockade duration is the time from injection to 95% control in anesthetized cats; Range is 8-12 min; format: functional; method in brief: as §1
[17] = tested on: Felis catus; assay: Effective dose for anesthetized cats; Range is 4-7 mg/Kg; format: functional
[18] = tested on: Felis catus; assay: Vagal response in anesthetized cats; '++++' means significant inhibition in the absence of neuromuscular blockade; format: functional, organism-based; method in brief: as §3

In the case of `COc1ccc(C[C@@H]2c3cc(OC)c(OC)cc3CC[N+]2(C)CCCCCCCCCCCOC(=O)CC[N+]2(C)CCc3c(cc(OC)c(OC)c3OC)C2)cc1OC.[I-].[I-]` (some centres not stated), the Blockade duration [1] was 9 min, the Vagal response [2] was “significant inhibition at ED95 or slightly higher doses” and the ED95 [3] was 0.5 mg/kg.
In the case of `COc1ccc(C[C@@H]2c3cc(OC)c(OC)cc3CC[N+]2(C)CCCCCCCCCCCOC(=O)CC[N+]2(C)CCc3cc(OC)c(OC)c(OC)c3C2)cc1OC.[I-].[I-]` (some centres not stated), the ED95 [4] was 0.3 mg/kg, the Vagal response [2] was “significant inhibition at ED95 or slightly higher doses” and the Blockade duration [5] was 8 min.
For `COc1ccc(C[C@@H]2c3cc(OC)c(OC)cc3CC[N+]2(C)CCCCCCCCCOC(=O)CC[N+]2(C)CCc3cc(OC)c(OC)cc3[C@H]2Cc2ccc(OC)c(OC)c2)cc1OC.[I-].[I-]` (some centres not stated), the Neostigmine reversal [6] was “Not recorded”, the Vagal response [7] was 0 and the Blockade duration [5] was 15 min. The ED95 [8] was 0.1 mg/kg.
`COc1ccc(C[C@@H]2c3cc(OC)c(OC)cc3CC[N+]2(C)CCCCCCCCCOC(=O)CC[N+]2(C)CCc3c(cc(OC)c(OC)c3OC)C2)cc1OC.[I-].[I-]` (some centres not stated) was tested, and the Vagal response [2] was “significant inhibition at ED95 or slightly higher doses”, the Blockade duration [5] was 10 min and the ED95 [8] was 0.26 mg/kg.
With `C=CC[N+]1(CCC(=O)OCCCCCCCCC[N+]2(CC=C)CCc3cc(OC)c(OC)cc3[C@H]2Cc2ccc(OC)c(OC)c2)CCc2c(cc(OC)c(OC)c2OC)C1.[Br-].[Br-]` (some centres not stated) the Vagal response [9] was “significant inhibition in the absence of neuromuscular blockade”, the Blockade duration [10] was 8 min and the ED95 [11] was 0.7 mg/kg.
With `COc1ccc(C[C@@H]2c3cc(OC)c(OC)cc3CC[N+]2(C)CCCCCCCCCCCOC(=O)CC[N+]2(C)CCc3cc(OC)c(OC)cc3C2)cc1OC.[I-].[I-]` (some centres not stated) the Blockade duration [10] was 8 min, the Vagal response [2] was “significant inhibition at ED95 or slightly higher doses” and the ED95 [8] was 0.3 mg/kg.
In the case of `COc1cc2c(c(OC)c1OC)C[N+](C)(CCC(=O)OCCCCCCOC(=O)CC[N+]1(C)CCc3cc(OC)c(OC)c(OC)c3C1)CC2.[I-].[I-]` (configuration not stated), the Vagal response [2] was “significant inhibition at ED95 or slightly higher doses”, the ED95 [12] was 0.3 mg/kg and the Blockade duration [5] was 8 min.
`COc1ccc(C[C@@H]2c3cc(OC)c(OC)cc3CC[N+]2(C)CCC(=O)OCCCCCOC(=O)CC[N+]2(C)CCc3cc(OC)c(OC)cc3[C@H]2Cc2ccc(OC)c(OC)c2)cc1OC.O=S(=O)([O-])c1ccccc1.O=S(=O)([O-])c1ccccc1` (some centres not stated) was tested, and the Vagal response [7] was 0, the Blockade duration [5] was 14.6 min and the ED95 [8] was 0.16 mg/kg.
With `COc1ccc(C[C@@H]2c3cc(OC)c(OC)cc3CC[N+]2(C)CCCCOC(=O)CCCCOC(=O)CC[N+]2(C)CCc3cc(OC)c(OC)c(OC)c3C2)cc1OC.[I-].[I-]` (some centres not stated) the Blockade duration [5] was 8 min, the Vagal response [13] was “significant inhibition at doses that produce neuromuscular blockade” and the ED95 [8] was 0.5 mg/kg.
In the case of `COc1ccc(C[C@@H]2c3cc(OC)c(OC)cc3CC[N+]2(C)CCCCCCCCCOC(=O)CC[N+]2(C)CCC34c5c6ccc(OC)c5OC3[C@@H](OC)C=CC4[C@H]2C6)cc1OC.[I-].[I-]` (some centres not stated), the ED95 [4] was 0.3 mg/kg, the Blockade duration [14] was 13 min and the Vagal response [13] was “significant inhibition at doses that produce neuromuscular blockade”.
`COc1ccc(C[C@@H]2c3cc(OC)c(OC)cc3CC[N+]2(C)CCC(=O)OCCCCCCOC(=O)CC[N+]2(C)CCc3c(cc(OC)c(OC)c3OC)C2)cc1OC.[I-].[I-]` (some centres not stated) was tested, and the Vagal response [7] was 0, the ED95 [15] was 0.12 mg/kg and the Blockade duration [16] was 12 min.
In the case of `C=CC[N+]1(CCCCCCCCCOC(=O)CC[N+]2(C)CCC34c5c6ccc(OC)c5OC3[C@@H](OC)C=CC4[C@H]2C6)CCc2cc(OC)c(OC)cc2[C@H]1Cc1ccc(OC)c(OC)c1.[Br-].[Br-]` (some centres not stated), the ED95 [17] was 4 mg/kg, the Vagal response [18] was “significant inhibition in the absence of neuromuscular blockade” and the Blockade duration [5] was 3 min.
